Results as given in ChEMBL document CHEMBL3808379, “Isouronium and N-hydroxyguanidinium derivatives as Cell growth inhibitors: A comparative study” (Eur J Med Chem, 2016).
Each block holds one compound with its values, some of them ahead of it.

What was measured:
[1] = Binding affinity to salmon sperm DNA assessed as increase in thermal melting temperature by spectrophotometric analysis; details: Salmonidae
[2] = Cytotoxicity against human HL60 cells assessed as cell viability reduction incubated for 72 hrs by alamar blue assay; type: functional, cell-based; details: HL-60, 72 h
Summary of the method: (§1)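 HL-60 cells in log phase, 40,000 per well, were treated in triplicate with compound at 10–100 µM (final, 1:100 from ddH2O stocks) or 1% ddH2O vehicle for 72 h at 37 °C. AlamarBlue was then added for 4.5 h in the dark and fluorescence read at ex 544/em 590 nm. Viability is blank-subtracted and expressed as % of vehicle. IC50 comes from a sigmoidal fit; ≥3 independent experiments.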

[3] = Cytotoxicity against human Kelly cells assessed as cell viability reduction incubated for 72 hrs by alamar blue assay; type: functional, cell-based
Summary of the method: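 Kelly cells, 6000 per well, were allowed to attach for 24 h, then treated in triplicate at 0.1–100 µM final or with ddH2O vehicle for 72 h at 37 °C. AlamarBlue was added for 4.5 h in the dark and fluorescence read at ex 544/em 590 nm. Blank-subtracted % of vehicle; IC50 from a sigmoidal dose-response fit; ≥3 independent experiments.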

[4] = Dissociation constant, pKa of the compound; type: physicochemical
[5] = system: N=C(N)Oc1ccc(Sc2ccc(O)cc2)cc1; test: Inhibition of bovine brain tubulin polymerization assessed as rate of tubulin polymerization at 1 mM mesured at 30 s intervals for 60 mins by spectrophotometric analysis (reference value: 3.647 mOD/min); details: Bos taurus
[6] = Cell cycle arrest in human Kelly cells assessed as accumulation at polyploid Gn phase at 25 uM after 48 hrs by propidium iodide staining-based flow cytometric analysis (reference value: 8.97 +/- 1.27%); type: functional
[7] = Cell cycle arrest in human Kelly cells assessed as accumulation at polyploid Gn phase at 25 uM after 72 hrs by propidium iodide staining-based flow cytometric analysis (reference value: 13.07 +/- 0.25%); type: functional
[8] = Cell cycle arrest in human Kelly cells assessed as accumulation at pre-G1 phase at 50 uM after 24 hrs by propidium iodide staining-based flow cytometric analysis (reference value: 6.12 +/- 0.95%); type: functional
[9] = Cell cycle arrest in human Kelly cells assessed as accumulation at pre-G1 phase at 50 uM after 48 hrs by propidium iodide staining-based flow cytometric analysis (reference value: 5.88 +/- 1.13%); type: functional
[10] = Cell cycle arrest in human Kelly cells assessed as accumulation at pre-G1 phase at 50 uM after 72 hrs by propidium iodide staining-based flow cytometric analysis (reference value: 10.21 +/- 2.85%); type: functional
[11] = Cell cycle arrest in human Kelly cells assessed as accumulation at G0/G1 phase at 50 uM after 24 hrs by propidium iodide staining-based flow cytometric analysis (reference value: 52.37 +/- 1.44%); type: functional
[12] = Cell cycle arrest in human Kelly cells assessed as accumulation at G0/G1 phase at 50 uM after 48 hrs by propidium iodide staining-based flow cytometric analysis (reference value: 52.54 +/- 2.32%); type: functional
[13] = Cell cycle arrest in human Kelly cells assessed as accumulation at G0/G1 phase at 50 uM after 72 hrs by propidium iodide staining-based flow cytometric analysis (reference value: 46.82 +/- 1.46%); type: functional
[14] = Cell cycle arrest in human Kelly cells assessed as accumulation at S phase at 50 uM after 24 hrs by propidium iodide staining-based flow cytometric analysis (reference value: 18.67 +/- 1.9%); type: functional
[15] = Cell cycle arrest in human Kelly cells assessed as accumulation at S phase at 50 uM after 48 hrs by propidium iodide staining-based flow cytometric analysis (reference value: 19.05 +/- 2.11%); type: functional
[16] = Cell cycle arrest in human Kelly cells assessed as accumulation at S phase at 50 uM after 72 hrs by propidium iodide staining-based flow cytometric analysis (reference value: 16.29 +/- 0.81%); type: functional
[17] = Cell cycle arrest in human Kelly cells assessed as accumulation at G2/M phase at 50 uM after 24 hrs by propidium iodide staining-based flow cytometric analysis (reference value: 13.12 +/- 0.93%); type: functional
[18] = Cell cycle arrest in human Kelly cells assessed as accumulation at G2/M phase at 50 uM after 48 hrs by propidium iodide staining-based flow cytometric analysis (reference value: 13.68 +/- 0.74%); type: functional
[19] = Cell cycle arrest in human Kelly cells assessed as accumulation at G2/M phase at 50 uM after 72 hrs by propidium iodide staining-based flow cytometric analysis (reference value: 13.84 +/- 0.76%); type: functional
[20] = Cell cycle arrest in human Kelly cells assessed as accumulation at polyploid Gn phase at 50 uM after 24 hrs by propidium iodide staining-based flow cytometric analysis (reference value: 9.85 +/- 1.54%); type: functional
[21] = Cell cycle arrest in human Kelly cells assessed as accumulation at polyploid Gn phase at 50 uM after 48 hrs by propidium iodide staining-based flow cytometric analysis (reference value: 8.97 +/- 1.27%); type: functional
[22] = Cell cycle arrest in human Kelly cells assessed as accumulation at polyploid Gn phase at 50 uM after 72 hrs by propidium iodide staining-based flow cytometric analysis (reference value: 13.07 +/- 0.25%); type: functional
[23] = Cell cycle arrest in human Kelly cells assessed as accumulation at pre-G1 phase at 25 uM after 24 hrs by propidium iodide staining-based flow cytometric analysis (reference value: 6.12 +/- 0.95%); type: functional
[24] = Cell cycle arrest in human Kelly cells assessed as accumulation at pre-G1 phase at 25 uM after 48 hrs by propidium iodide staining-based flow cytometric analysis (reference value: 5.88 +/- 1.13%); type: functional
[25] = Cell cycle arrest in human Kelly cells assessed as accumulation at pre-G1 phase at 25 uM after 72 hrs by propidium iodide staining-based flow cytometric analysis (reference value: 10.21 +/- 2.85%); type: functional
[26] = Cell cycle arrest in human Kelly cells assessed as accumulation at G0/G1 phase at 25 uM after 24 hrs by propidium iodide staining-based flow cytometric analysis (reference value: 52.37 +/- 1.44%); type: functional
[27] = Cell cycle arrest in human Kelly cells assessed as accumulation at G0/G1 phase at 25 uM after 48 hrs by propidium iodide staining-based flow cytometric analysis (reference value: 52.54 +/- 2.32%); type: functional
[28] = Cell cycle arrest in human Kelly cells assessed as accumulation at G0/G1 phase at 25 uM after 72 hrs by propidium iodide staining-based flow cytometric analysis (reference value: 46.82 +/- 1.46%); type: functional
[29] = Cell cycle arrest in human Kelly cells assessed as accumulation at S phase at 25 uM after 24 hrs by propidium iodide staining-based flow cytometric analysis (reference value: 18.67 +/- 1.9%); type: functional
[30] = Cell cycle arrest in human Kelly cells assessed as accumulation at S phase at 25 uM after 48 hrs by propidium iodide staining-based flow cytometric analysis (reference value: 19.05 +/- 2.11%); type: functional
[31] = Cell cycle arrest in human Kelly cells assessed as accumulation at S phase at 25 uM after 72 hrs by propidium iodide staining-based flow cytometric analysis (reference value: 16.29 +/- 0.81%); type: functional
[32] = Cell cycle arrest in human Kelly cells assessed as accumulation at G2/M phase at 25 uM after 24 hrs by propidium iodide staining-based flow cytometric analysis (reference value: 13.12 +/- 0.93%); type: functional
[33] = Cell cycle arrest in human Kelly cells assessed as accumulation at G2/M phase at 25 uM after 48 hrs by propidium iodide staining-based flow cytometric analysis (reference value: 13.68 +/- 0.74%); type: functional
[34] = Cell cycle arrest in human Kelly cells assessed as accumulation at G2/M phase at 25 uM after 72 hrs by propidium iodide staining-based flow cytometric analysis (reference value: 13.84 +/- 0.76%); type: functional
[35] = Cell cycle arrest in human Kelly cells assessed as accumulation at polyploid Gn phase at 25 uM after 24 hrs by propidium iodide staining-based flow cytometric analysis (reference value: 9.85 +/- 1.54%); type: functional
[36] = Cytotoxicity against human HL60 cells assessed as cell viability reduction at 100 uM incubated for 72 hrs by alamar blue assay; type: functional; details: HL-60, 72 h; summary of the method: as §1
[37] = Cell cycle arrest in human HL60 cells assessed as accumulation at pre-G1 phase at 50 uM after 24 hrs by propidium iodide staining-based flow cytometric analysis (reference value: 0.81 +/- 0.11%); type: functional; details: HL-60
[38] = Cell cycle arrest in human HL60 cells assessed as accumulation at pre-G1 phase at 50 uM after 48 hrs by propidium iodide staining-based flow cytometric analysis (reference value: 1.41 +/- 0.32%); type: functional; details: HL-60
[39] = Cell cycle arrest in human HL60 cells assessed as accumulation at pre-G1 phase at 50 uM after 72 hrs by propidium iodide staining-based flow cytometric analysis (reference value: 2.21 +/- 0.57%); type: functional; details: HL-60
[40] = Cell cycle arrest in human HL60 cells assessed as accumulation at G0/G1 phase at 50 uM after 24 hrs by propidium iodide staining-based flow cytometric analysis (reference value: 56.05 +/- 1.4%); type: functional; details: HL-60
[41] = Cell cycle arrest in human HL60 cells assessed as accumulation at G0/G1 phase at 50 uM after 48 hrs by propidium iodide staining-based flow cytometric analysis (reference value: 58.77 +/- 2.33%); type: functional; details: HL-60
[42] = Cell cycle arrest in human HL60 cells assessed as accumulation at G0/G1 phase at 50 uM after 72 hrs by propidium iodide staining-based flow cytometric analysis (reference value: 59.5 +/- 1.5%); type: functional; details: HL-60
[43] = Cell cycle arrest in human HL60 cells assessed as accumulation at S phase at 50 uM after 24 hrs by propidium iodide staining-based flow cytometric analysis (reference value: 24.46 +/- 1.15%); type: functional; details: HL-60
[44] = Cell cycle arrest in human HL60 cells assessed as accumulation at S phase at 50 uM after 48 hrs by propidium iodide staining-based flow cytometric analysis (reference value: 24.29 +/- 1.37%); type: functional; details: HL-60
[45] = Cell cycle arrest in human HL60 cells assessed as accumulation at S phase at 50 uM after 72 hrs by propidium iodide staining-based flow cytometric analysis (reference value: 23.58 +/- 1.38%); type: functional; details: HL-60
[46] = Cell cycle arrest in human HL60 cells assessed as accumulation at G2/M phase at 50 uM after 24 hrs by propidium iodide staining-based flow cytometric analysis (reference value: 16.73 +/- 0.59%); type: functional; details: HL-60
[47] = Cell cycle arrest in human HL60 cells assessed as accumulation at G2/M phase at 50 uM after 48 hrs by propidium iodide staining-based flow cytometric analysis (reference value: 11.35 +/- 1.05%); type: functional; details: HL-60
[48] = Cell cycle arrest in human HL60 cells assessed as accumulation at G2/M phase at 50 uM after 72 hrs by propidium iodide staining-based flow cytometric analysis (reference value: 10.53 +/- 0.81%); type: functional; details: HL-60
[49] = Cell cycle arrest in human HL60 cells assessed as accumulation at polyploid Gn phase at 50 uM after 24 hrs by propidium iodide staining-based flow cytometric analysis (reference value: 2.96 +/- 0.79%); type: functional; details: HL-60
[50] = Cell cycle arrest in human HL60 cells assessed as accumulation at polyploid Gn phase at 50 uM after 48 hrs by propidium iodide staining-based flow cytometric analysis (reference value: 3.02 +/- 0.56%); type: functional; details: HL-60
[51] = Cell cycle arrest in human HL60 cells assessed as accumulation at polyploid Gn phase at 50 uM after 72 hrs by propidium iodide staining-based flow cytometric analysis (reference value: 3.43 +/- 0.48%); type: functional; details: HL-60

Compound: N=C(N)Oc1ccccc1
pKa [4]: 8.29

Compound: Tubulin (Bos taurus) (from UniProt Q6B856+Q862L2+Q862F3)
Vmax [5]: 2.63 mOD/minute

Compound: N=C(N)Oc1ccc(Cc2ccc(O)cc2)cc1
ΔTm [1]: 2 °C
IC50 [2]: > 100 µM

Compound: c1ccc(NC2=NCCN2)cc1
pKa [4]: 9.16

Compound: N=C(N)Nc1ccccc1 [PHENYLGUANIDINE]
pKa [4]: 10.9

Further lines, with some results ahead:

ΔTm [1]: 2 °C
Compound: N=C(N)Oc1ccc(NC(=O)c2ccc(OC(=N)N)cc2)cc1
IC50 [2]: > 100 µM
IC50 [3]: > 100 µM

ΔTm [1]: 4 °C
Compound: N=C(N)Oc1ccc(Oc2ccc(O)cc2)cc1
Activity [6]: 6.91%
Activity [7]: 4.09%
Activity [8]: 24.3%
Activity [9]: 50.7%
Activity [10]: 49.5%
Activity [11]: 42.1%
Activity [12]: 25.2%
Activity [13]: 29%
Activity [14]: 16%
Activity [15]: 11.7%
Activity [16]: 17.3%
Activity [17]: 8.23%
Activity [18]: 3.5%
Activity [19]: 2.44%
Activity [20]: 7.77%
Activity [21]: 4.19%
Activity [22]: 2.69%
IC50 [2]: 36.9 µM
IC50 [3]: 17.3 µM
Activity [23]: 20.4%
Activity [24]: 38%
Activity [25]: 48.4%
Activity [26]: 31.2%
Activity [27]: 22.2%
Activity [28]: 26.2%
Activity [29]: 25.6%
Activity [30]: 27.5%
Activity [31]: 16.4%
Activity [32]: 11.3%
Activity [33]: 7.65%
Activity [34]: 5.04%
Activity [35]: 13.5%

ΔTm [1]: 4 °C
Compound: N=C(N)Oc1ccc(Cc2ccc(OC(=N)N)cc2)cc1
IC50 [2]: > 100 µM

ΔTm [1]: 6 °C
Compound: N=C(N)Oc1ccc(Sc2ccc(OC(=N)N)cc2)cc1
IC50 [2]: 57.4 µM
IC50 [3]: 28.7 µM
inhibition at 100 µM [36]: 95.8%
Activity [37]: 1.46%
Activity [38]: 2.25%
Activity [39]: 4.87%
Activity [40]: 52%
Activity [41]: 38.3%
Activity [42]: 35.5%
Activity [43]: 26.9%
Activity [44]: 21.9%
Activity [45]: 15.6%
Activity [46]: 18.1%
Activity [47]: 29.1%
Activity [48]: 21.9%
Activity [49]: 3.11%
Activity [50]: 8.42%
Activity [51]: 22%
